Reference: ChEMBL document CHEMBL2311367, “Synthesis, biological evaluation, and molecular modeling of glycyrrhizin derivatives as potent high-mobility group box-1 inhibitors with anti-heart-failure activity in vivo” (J Med Chem, 2013)
Residue numbers refer to the chain shown, from its start. Calls of active or inactive are those of the source. The rule behind the calls is not given here.

Key:
[1] = tested on: Mus musculus; assay: Cardioprotective activity against DOX-induced chronic heart failure DCM ip dosed C57BL/6J mouse model assessed as improvement of ejection fraction administered qd from day 70 post DOX challenge measured after 35 days; type: functional, organism-based
[2] = tested on: Mus musculus; assay: Cardioprotective activity against DOX-induced chronic heart failure DCM ip dosed C57BL/6J mouse model assessed as increase in survival rate administered qd from day 70 post DOX challenge measured after 35 days; type: functional, organism-based
Outline: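 Chronic DOX model: ip DOX at 3.5 mg/kg weekly for 8 weeks, then once-daily treatment with the indicated agent beginning two weeks after the last DOX dose. Survival followed by Kaplan-Meier curves and compared with a log rank test, n = 20/group.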

[3] = tested on: Mus musculus; assay: Cardioprotective activity against DOX-induced chronic heart failure DCM ip dosed C57BL/6J mouse model assessed as improvement of diastolic interventricular septum administered qd from day 70 post DOX challenge measured after 35 days; type: functional, organism-based
[4] = tested on: Mus musculus; assay: Cardioprotective activity against DOX-induced chronic heart failure DCM ip dosed C57BL/6J mouse model assessed as improvement of LV diastolic anterior wall administered qd from day 70 post DOX challenge measured after 35 days; type: functional, organism-based
[5] = tested on: Mus musculus; assay: Cardioprotective activity against DOX-induced chronic heart failure DCM ip dosed C57BL/6J mouse model assessed as improvement of systolic interventricular septum administered qd from day 70 post DOX challenge measured after 35 days; type: functional, organism-based
[6] = tested on: Mus musculus; assay: Cardioprotective activity against DOX-induced chronic heart failure DCM ip dosed C57BL/6J mouse model assessed as improvement of fractional shortening administered qd from day 70 post DOX challenge measured after 35 days; type: functional, organism-based
[7] = tested on: Mus musculus; assay: Cardioprotective activity against DOX-induced acute heart failure DCM in ip dosed C57BL/6J mouse model assessed as increase in survival rate administered qd from day 10 post DOX-challenge measured after 50 days by echocardiography; type: functional, organism-based
[8] = tested on: Mus musculus; assay: Cardioprotective activity against DOX-induced acute heart failure DCM in ip dosed C57BL/6J mouse model assessed as increase in ejection fraction administered qd from day 10 post DOX-challenge measured after 50 days by echocardiography; type: functional, organism-based
[9] = tested on: Mus musculus; assay: Cardioprotective activity against DOX-induced acute heart failure DCM in ip dosed C57BL/6J mouse model assessed as increase in fractional shortening administered qd from day 10 post DOX-challenge measured after 50 days by echocardiography; type: functional, organism-based
[10] = tested on: Mus musculus; assay: Cardioprotective activity against DOX-induced acute heart failure DCM in ip dosed C57BL/6J mouse model assessed as improvement in the maximum descending rate of the LV pressure administered qd from day 10 post DOX-challenge measured after 50 days by echocardiography; type: functional, organism-based
[11] = target: T1, High mobility group protein B1 (Mus musculus) (UniProt P63158); assay: Inhibition of HMGB1 in mouse RAW264.7 cells assessed as LPS-induced TNFalpha release treated for 2 hrs prior to LPS-challenge measured after 16 hrs by ELISA; type: cell-based
T1 sequence (whole entry): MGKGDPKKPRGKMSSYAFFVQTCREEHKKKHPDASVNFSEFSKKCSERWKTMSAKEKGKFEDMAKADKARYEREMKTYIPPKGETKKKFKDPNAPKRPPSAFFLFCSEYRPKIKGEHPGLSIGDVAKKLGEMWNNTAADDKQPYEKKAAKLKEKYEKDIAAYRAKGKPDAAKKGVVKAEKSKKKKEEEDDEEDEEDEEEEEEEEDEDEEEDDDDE
Outline: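 RAW 264.7 murine macrophage-like cells grown in RPMI 1640 with 10% heat-inactivated FBS and 2 mM glutamine, 5% CO2. Compounds or HMGB1 neutralizing antibody added 2 h before LPS (0.01 ng/mL), then 16 h stimulation; TNF-α in supernatant measured by ELISA. Each compound run at least twice in triplicate; ED50 given with 95% confidence interval.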

[12] = tested on: Mus musculus; assay: Cardioprotective activity against DOX-induced acute heart failure DCM in ip dosed C57BL/6J mouse model assessed as improvement in the maximum ascending rate of the LV pressure administered qd from day 10 post DOX-challenge measured after 50 days by echocardiography; type: functional, organism-based
[13] = target: T2, High mobility group protein B1 (Homo sapiens, UniProt P09429); assay: Binding affinity to HMGB1 (unknown origin)
T2 sequence (P09429 whole entry): T1 sequence (whole entry) with D189E, E202D

ED50 [11] [µM]	Structure (SMILES)	Activity [7]	Activity [8]	Activity [9]	Activity [10]	Activity [12]	also measured
141	CC1(C)[C@@H](O[C@H]2O[C@H](C(=O)O)[C@@H](O)[C@H](O)[C@H]2O[C@@H]2O[C@H](C(=O)O)[C@@H](O)[C@H](O)[C@H]2O)CC[C@]2(C)[C@H]3C(=O)C=C4[C@@H]5C[C@@](C)(CN[C@@H](CCC(=O)O)C(=O)O)CC[C@]5(C)CC[C@@]4(C)[C@]3(C)CC[C@@H]12	Active	Active	Active	Active	Active	Activity [1]: Active; Activity [2]: Active; Activity [3]: Active; Activity [4]: Active; Activity [5]: Active; Activity [6]: Active
	CC1(C)[C@@H](O[C@H]2O[C@H](C(=O)O)[C@@H](O)[C@H](O)[C@H]2O[C@@H]2O[C@H](C(=O)O)[C@@H](O)[C@H](O)[C@H]2O)CC[C@]2(C)[C@H]3C(=O)C=C4[C@@H]5C[C@@](C)(CN[C@@H](Cc6ccc(O)cc6)C(=O)O)CC[C@]5(C)CC[C@@]4(C)[C@]3(C)CC[C@@H]12						inhibition [11]: inactive
	CC1(C)[C@@H](O[C@H]2O[C@H](C(=O)O)[C@@H](O)[C@H](O)[C@H]2O[C@@H]2O[C@H](C(=O)O)[C@@H](O)[C@H](O)[C@H]2O)CC[C@]2(C)[C@H]3C(=O)C=C4[C@@H]5C[C@@](C)(CNCC(=O)O)CC[C@]5(C)CC[C@@]4(C)[C@]3(C)CC[C@@H]12	inactive	inactive	inactive	inactive	inactive	inhibition [11]: inactive
337	C[C@H](NC[C@@]1(C)CC[C@]2(C)CC[C@]3(C)C(=CC(=O)[C@@H]4[C@@]5(C)CC[C@H](O[C@H]6O[C@H](C(=O)O)[C@@H](O)[C@H](O)[C@H]6O[C@@H]6O[C@H](C(=O)O)[C@@H](O)[C@H](O)[C@H]6O)C(C)(C)[C@@H]5CC[C@]43C)[C@@H]2C1)C(=O)O	inactive	inactive		Active	Active	
161	CC1(C)[C@@H](O[C@H]2O[C@H](C(=O)O)[C@@H](O)[C@H](O)[C@H]2O[C@@H]2O[C@H](C(=O)O)[C@@H](O)[C@H](O)[C@H]2O)CC[C@]2(C)[C@H]3C(=O)C=C4[C@@H]5C[C@@](C)(CN[C@@H](CO)C(=O)O)CC[C@]5(C)CC[C@@]4(C)[C@]3(C)CC[C@@H]12	Active	Active	Active	Active	Active	
193	CC1(C)[C@@H](O[C@H]2O[C@H](C(=O)O)[C@@H](O)[C@H](O)[C@H]2O[C@@H]2O[C@H](C(=O)O)[C@@H](O)[C@H](O)[C@H]2O)CC[C@]2(C)[C@H]3C(=O)C=C4[C@@H]5C[C@@](C)(CNC6CCCCC6)CC[C@]5(C)CC[C@@]4(C)[C@]3(C)CC[C@@H]12						
144	CC1(C)[C@@H](O[C@H]2O[C@H](C(=O)O)[C@@H](O)[C@H](O)[C@H]2O[C@@H]2O[C@H](C(=O)O)[C@@H](O)[C@H](O)[C@H]2O)CC[C@]2(C)[C@H]3C(=O)C=C4[C@@H]5C[C@@](C)(CN[C@@H](Cc6c[nH]c7ccccc67)C(=O)O)CC[C@]5(C)CC[C@@]4(C)[C@]3(C)CC[C@@H]12	Active	Active	Active	Active	Active	
226	CCCNC[C@@]1(C)CC[C@]2(C)CC[C@]3(C)C(=CC(=O)[C@@H]4[C@@]5(C)CC[C@H](O[C@H]6O[C@H](C(=O)O)[C@@H](O)[C@H](O)[C@H]6O[C@@H]6O[C@H](C(=O)O)[C@@H](O)[C@H](O)[C@H]6O)C(C)(C)[C@@H]5CC[C@]43C)[C@@H]2C1						
144	CC1(C)[C@@H](O[C@H]2O[C@H](C(=O)O)[C@@H](O)[C@H](O)[C@H]2O[C@@H]2O[C@H](C(=O)O)[C@@H](O)[C@H](O)[C@H]2O)CC[C@]2(C)[C@H]3C(=O)C=C4[C@@H]5C[C@@](C)(CN[C@@H](CC(=O)O)C(=O)O)CC[C@]5(C)CC[C@@]4(C)[C@]3(C)CC[C@@H]12	Active	Active	Active	Active	Active	Activity [1]: inactive; Activity [2]: inactive; Activity [3]: inactive; Activity [4]: inactive; Activity [5]: inactive; Activity [6]: inactive
	CC1(C)[C@@H](O[C@H]2O[C@H](C(=O)O)[C@@H](O)[C@H](O)[C@H]2O[C@@H]2O[C@H](C(=O)O)[C@@H](O)[C@H](O)[C@H]2O)CC[C@]2(C)[C@H]3C(=O)C=C4[C@@H]5C[C@@](C)(CN[C@@H](Cc6ccccc6)C(=O)O)CC[C@]5(C)CC[C@@]4(C)[C@]3(C)CC[C@@H]12						inhibition [11]: inactive
70	CC1(C)[C@@H](O[C@H]2O[C@H](C(=O)O)[C@@H](O)[C@H](O)[C@H]2O[C@@H]2O[C@H](C(=O)O)[C@@H](O)[C@H](O)[C@H]2O)CC[C@]2(C)[C@H]3C(=O)C=C4[C@@H]5C[C@@](C)(C(=O)O)CC[C@]5(C)CC[C@@]4(C)[C@]3(C)CC[C@@H]12 [GLYCYRRHIZIN]						Kd [13]: 150 µM
